Reference: ChEMBL document CHEMBL1777764, “Synthesis and evaluation of 1-(1H-indol-3-yl)ethanamine derivatives as new antibacterial agents” (Bioorg Med Chem, 2011)
≈ marks a conversion by molar mass, not a printed value.

Legend:
Acinetobacter baumannii = test: microbe, parasite or virus in culture; settings: ATCC 19606 = CIP 70.34 = JCM 6841, 18 h
HCT-116 [1] = test: Cytotoxicity against human HCT116 cells at 1 uM; type: cell-based; settings: hct-116, 1 µM
Streptococcus pneumoniae [2] = test: Antibacterial activity against Streptococcus pneumoniae ATCC 6303 after 18 hrs by broth microdilution method; type: functional; settings: ATCC 6303, 18 h
Method in brief: (§1)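 MIC by broth microdilution per ISO 20776-1:2006 and CLSI M07-A8. Inoculum 10^6 cfu/ml in Mueller-Hinton broth […]. Compound serially diluted, final 2 to 128 ug/ml, duplicate rows, no-drug growth control. Read after 18 h at 37 °C as lowest concentration fully inhibiting visible growth. At least two experiments.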

Staphylococcus aureus [3] = test: Antibacterial activity against Staphylococcus aureus ATCC 6538 after 18 hrs by broth microdilution method; type: functional; settings: ATCC 6538, 18 h
Method in brief: (§2)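 MIC by broth microdilution per ISO 20776-1:2006 and CLSI M07-A8. Inoculum 10^6 cfu/ml in Mueller-Hinton broth with compound serially diluted, final concentrations 2 to 128 ug/ml, duplicate rows, no-drug growth control. Incubation 18 h at 37 °C. MIC taken as lowest concentration giving complete inhibition of visible growth. Each compound tested at least twice.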

MRC5 [4] = test: Cytotoxicity against human MRC5 cells at 10 uM; type: cell-based; settings: mrc5, 10 µM
Enterococcus faecium = test: Antibacterial activity against Enterococcus faecium CIP 54.32 after 18 hrs by broth microdilution method; type: functional; settings: CIP 54.32, 18 h
Method in brief: (§3)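 Broth microdilution following ISO 20776-1:2006 and CLSI M07-A8, in Mueller-Hinton broth. Inoculum was 10^6 cfu/ml, with compound serial dilutions spanning 2 to 128 ug/ml and a compound-free growth control well. Plates were incubated 18 h at 37 °C. MIC was the lowest concentration giving complete inhibition of visible growth. Each compound was tested at least twice.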

Streptococcus agalactiae = test: Antibacterial activity against Streptococcus agalactiae ATCC 12400 after 18 hrs by broth microdilution method; type: functional; settings: ATCC 12400, 18 h
Method in brief: as §3

HCT-116 [5] = test: Cytotoxicity against human HCT116 cells at 10 uM; type: cell-based; settings: hct-116, 10 µM
MRC5 [6] = test: Cytotoxicity against human MRC5 cells at 1 uM; type: cell-based; settings: mrc5, 1 µM
[7] = system: Staphylococcus epidermidis; test: Antibacterial activity against Staphylococcus epidermidis CIP 103627 after 18 hrs by broth microdilution method; type: functional; settings: CIP 103627, 18 h
Method in brief: as §2

KB [8] = test: Cytotoxicity against human KB cells at 1 uM; type: cell-based
Serratia marcescens = test: microbe, parasite or virus in culture; settings: CIP 103551, 18 h
Staphylococcus aureus [9] = test: Antibacterial activity against Staphylococcus aureus ATCC 25923 after 18 hrs by broth microdilution method; type: functional; settings: ATCC 25923, 18 h
Method in brief: as §2

Staphylococcus aureus [10] = test: Antibacterial activity against Staphylococcus aureus CIP 103428 after 18 hrs by broth microdilution method; type: functional; settings: CIP 103428, 18 h
Method in brief: as §2

Klebsiella pneumoniae = test: microbe, parasite or virus in culture; settings: ATCC 35657, 18 h
Streptococcus pneumoniae [11] = test: Antibacterial activity against Streptococcus pneumoniae ATCC 49619 after 18 hrs by broth microdilution method; type: functional; settings: ATCC 49619, 18 h
Method in brief: as §1

Escherichia coli = test: Antibacterial activity against Escherichia coli ATCC 25922 after 18 hrs by broth microdilution method; type: functional; settings: ATCC 25922, 18 h
Method in brief: as §3

Haemophilus influenzae = test: Antibacterial activity against Haemophilus influenzae ATCC 49766 after 18 hrs by broth microdilution method; type: functional; settings: ATCC 49766, 18 h
Method in brief: as §3, with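 “broth […].” for “broth.”, “read after” for “incubated”, “with no” for “giving complete inhibition of”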

Pseudomonas aeruginosa = test: microbe, parasite or virus in culture; settings: CIP 5933, 18 h
[12] = system: Staphylococcus epidermidis; test: Antibacterial activity against Staphylococcus epidermidis ATCC 12228 after 18 hrs by broth microdilution method; type: functional; settings: ATCC 12228, 18 h
Method in brief: as §2

Staphylococcus aureus [13] = test: Antibacterial activity against methicillin-resistant Staphylococcus aureus CIP 65.25 after 18 hrs by broth microdilution method; type: functional; settings: CIP 65.25, 18 h
Method in brief: as §3

Staphylococcus aureus [14] = test: Antibacterial activity against Staphylococcus aureus ATCC 9144 after 18 hrs by broth microdilution method; type: functional; settings: ATCC 9144, 18 h
Method in brief: as §2

Staphylococcus aureus [15] = test: Antibacterial activity against Staphylococcus aureus ATCC 29213 after 18 hrs by broth microdilution method; type: functional; settings: ATCC 29213, 18 h
Method in brief: as §2

KB [16] = test: Cytotoxicity against human KB cells at 10 uM; type: cell-based
Staphylococcus aureus [17] = test: Antibacterial activity against vancomycin intermediate Staphylococcus aureus […] after 18 hrs by broth microdilution method; type: functional
Method in brief: as §3

Staphylococcus aureus [18] = test: Antibacterial activity against methicillin-resistant Staphylococcus aureus ATCC 33592 after 18 hrs by broth microdilution method; type: functional; settings: ATCC 33592, 18 h
Method in brief: as §3

Streptococcus mitis = test: Antibacterial activity against Streptococcus mitis CIP 103335 after 18 hrs by broth microdilution method; type: functional; settings: CIP 103335, 18 h
Method in brief: as §3, with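 “broth […].” for “broth.”, “read after” for “incubated”, “with no” for “giving complete inhibition of”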

Streptococcus pyogenes = test: Antibacterial activity against Streptococcus pyogenes CIP 104226 after 18 hrs by broth microdilution method; type: functional; settings: CIP 104226, 18 h
Method in brief: as §3

Enterococcus faecalis = test: Antibacterial activity against Enterococcus faecalis ATCC 29212 after 18 hrs by broth microdilution method; type: functional; settings: ATCC 29212, 18 h
Method in brief: as §3

Staphylococcus aureus [19] = test: Antibacterial activity against Staphylococcus aureus CIP 65.6 after 18 hrs by broth microdilution method; type: functional; settings: CIP 65.6, 18 h
Method in brief: as §2

[20] = system: Staphylococcus epidermidis; test: Antibacterial activity against Staphylococcus epidermidis CIP 81.55 after 18 hrs by broth microdilution method; type: functional; settings: CIP 81.55, 18 h
Method in brief: as §2

Enterobacter cloacae = test: microbe, parasite or virus in culture; settings: ATCC 13047, 18 h

SMILES	MIC (Acinetobacter baumannii)	Activity (HCT-116 [1])	MIC (Streptococcus pneumoniae [2])	MIC (Staphylococcus aureus [3])	Activity (MRC5 [4])	MIC (Enterococcus faecium)	MIC (Streptococcus agalactiae)	Activity (HCT-116 [5])	Activity (MRC5 [6])	MIC [7]	Activity (KB [8])	MIC (Serratia marcescens)	MIC (Staphylococcus aureus [9])	MIC (Staphylococcus aureus [10])	MIC (Klebsiella pneumoniae)	MIC (Streptococcus pneumoniae [11])	MIC (Haemophilus influenzae)	MIC (Streptococcus mitis)	MIC (Streptococcus pyogenes)	MIC (Enterococcus faecalis)	other results
Cl.Cl.Cl.NCC(NO)c1c[nH]c2cc(Cl)ccc12 (centres undefined)	64 mg/L	Non-toxic	64 mg/L	16 mg/L	Non-toxic	128 mg/L	64 mg/L	Non-toxic	Non-toxic	16 mg/L	Non-toxic	64 mg/L	16 mg/L	16 mg/L	64 mg/L	64 mg/L	128 mg/L	64 mg/L	64 mg/L	128 mg/L	MIC (Escherichia coli): 32 mg/L; MIC (Pseudomonas aeruginosa): 64 mg/L; MIC [12]: 16 mg/L; MIC (Staphylococcus aureus [13]): 16 mg/L; MIC (Staphylococcus aureus [14]): 16 mg/L; MIC (Staphylococcus aureus [15]): 16 mg/L; Activity (KB [16]): Non-toxic; MIC (Staphylococcus aureus [17]): 16 mg/L; MIC (Staphylococcus aureus [18]): 16 mg/L; MIC (Staphylococcus aureus [19]): 16 mg/L; MIC [20]: 16 mg/L; MIC (Enterobacter cloacae): 64 mg/L
Cl.Cl.NCC(NO)c1c[nH]c2ccccc12 (centres undefined)	> 128 mg/L	Non-toxic	> 128 mg/L	32 mg/L	Non-toxic	> 128 mg/L	> 128 mg/L	Non-toxic	Non-toxic	32 mg/L	Non-toxic	> 128 mg/L	32 mg/L	32 mg/L	> 128 mg/L	> 128 mg/L	> 128 mg/L	> 128 mg/L	> 128 mg/L	> 128 mg/L	MIC (Escherichia coli): > 128 mg/L; MIC (Pseudomonas aeruginosa): > 128 mg/L; MIC [12]: 32 mg/L; MIC (Staphylococcus aureus [13]): 64 mg/L; MIC (Staphylococcus aureus [14]): 32 mg/L; MIC (Staphylococcus aureus [15]): 32 mg/L; Activity (KB [16]): Non-toxic; MIC (Staphylococcus aureus [17]): 32 mg/L; MIC (Staphylococcus aureus [18]): 64 mg/L; MIC (Staphylococcus aureus [19]): 32 mg/L; MIC [20]: 32 mg/L; MIC (Enterobacter cloacae): > 128 mg/L
Cl.Cl.NCC(NO)c1c[nH]c2ccc(F)cc12 (centres undefined)	32 mg/L	Non-toxic	64 mg/L	8 mg/L	Non-toxic	64 mg/L	32 mg/L	Non-toxic	Non-toxic	8 mg/L	Non-toxic	32 mg/L	8 mg/L	8 mg/L	32 mg/L	64 mg/L	> 128 mg/L	32 mg/L	32 mg/L	64 mg/L	MIC (Escherichia coli): 32 mg/L; MIC (Pseudomonas aeruginosa): 32 mg/L; MIC [12]: 8 mg/L; MIC (Staphylococcus aureus [13]): 16 mg/L; MIC (Staphylococcus aureus [14]): 8 mg/L; MIC (Staphylococcus aureus [15]): 8 mg/L; Activity (KB [16]): Non-toxic; MIC (Staphylococcus aureus [17]): 8 mg/L; MIC (Staphylococcus aureus [18]): 16 mg/L; MIC (Staphylococcus aureus [19]): 8 mg/L; MIC [20]: 8 mg/L; MIC (Enterobacter cloacae): 32 mg/L
CO/N=C(\C(=O)N[C@@H]1C(=O)N2C(C(=O)O)=C(COC(C)=O)CS[C@H]12)c1csc(N)n1 [CEFOTAXIME]			0.125 mg/L (≈ 0.274 µM)			0.5 mg/L (≈ 1.1 µM)	0.016 mg/L (≈ 0.0351 µM)									0.125 mg/L (≈ 0.274 µM)	0.032 mg/L (≈ 0.0703 µM)	0.016 mg/L (≈ 0.0351 µM)	0.016 mg/L (≈ 0.0351 µM)	0.5 mg/L (≈ 1.1 µM)	
